Consider 3 compounds from ChEMBL document CHEMBL1129305, “Drug delivery systems. 2. Camptothecin 20-O-poly(ethylene glycol) ester transport forms” (J Med Chem, 1996).

Series [1] can be described thus: Half life in PBS buffer (pH 7.4) at 37 degree C. The format is ADME. Put shortly: (§1)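 Hydrolysis run at 37 °C in PBS, pH 5.6 or pH 7.4 as stated in the line. Half-life is the time for loss of the ester. Runs done in duplicate, with SD ±10%.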
A short description of series [2]: Half life in human plasma at 37 degree C. The format is ADME, organism-based. The gist of the method:
(§2)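 Ester incubated at 37 °C in rat or human plasma. Half-life recorded as disappearance of the transport form, with release of parent drug also followed over time. Runs done in duplicate, with SD ±10%.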

Series [3] has as its system Mus musculus. Put plainly: Ratio between mean time to death of treated versus control (survivors at 40 days) at a dose of 16 mg/kg of camptothecin, mice dosed days 1-5. The class given is functional. The gist of the method:
(§3)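 Mice bearing P388 leukemia dosed ip on days 1–5 to a total of 16 mg/kg camptothecin equivalents, given as aqueous solution or lipid suspension. Groups were 10–20 mice against untreated controls, with survivors counted at 40 days. Read-outs were mean time to death, T/C and ILS = (T/C−1)×100, compared by Student t test assuming equal variances.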

The nature of series [4]: Half life in rat plasma at 37 degree C. The format is ADME, organism-based. The gist of the method: as §2
Series [5] has as its system Mus musculus. Put plainly: Percentage of increased life expectancies (ILS) of mice at a dose of 16 mg/kg camptothecin; ILS = (T/C-1) X 100. The format is functional. Put shortly: as §3
Series [6] deals with Mus musculus. Put plainly: Mean time to death at a dose of 16 mg/kg of camptothecin, mice dosed days 1-5. The format is ADME, organism-based. Also on record: dose 16 mg/kg. The note with it: in vivo. Put shortly: as §3
The nature of series [7]: Half life in PBS buffer (pH 5.6) at 37 degree C. The format is ADME. The gist of the method:
as §1

The nature of series [8]: Half life in PBS buffer (pH 7.4) at 37 degree C (DMSO employed as cosolvent). The format is ADME. The note with it: PBS buffer with DMSO as cosolvent. The gist of the method:
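Hydrolysis run at 37 °C in PBS pH 7.4 with DMSO as cosolvent. Half-life recorded in duplicate, with SD ±10%.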

Structures are written as SMILES.

As usually defined, the half-life is how long it takes for the measured level to halve. High values mean slow loss, low ones fast loss. The ILS is how much longer treated animals lived than controls. High values mean a large benefit in survival, low ones a small benefit in survival. On to `CC[C@@]1(OC(=O)CN)C(=O)OCc2c1cc1n(c2=O)Cc2cc3ccccc3nc2-1.O=C(O)C(F)(F)F`, for which the half-life in series [1] is 210 min; in series [2], 15 min; in series [4], 30 min; in series [7], 960 min. In series [3], the T/C came to 1.64. The compound further gave an ILS at 16 mg/kg in series [5] of 64%. The compound also gave a Mean time to death in series [6] of 21.7 days.
For `CC[C@@]1(OC(C)=O)C(=O)OCc2c1cc1n(c2=O)Cc2cc3ccccc3nc2-1`, in series [8], the half-life was above 3 days.
For `CC[C@@]1(O)C(=O)OCc2c1cc1n(c2=O)Cc2cc3ccccc3nc2-1` [CAMPTOTHECIN], the T/C in series [3] was 2.93. This compound also returned an ILS at 16 mg/kg in series [5] of 193%. For the same compound, in series [6], the “Mean time to death” value came out at 38.7 days.
